In the library only some 2.6% were active in any assay of this set; here they are far more common.
miR122 inh: blocks miR-122 activity in Huh7 sensor cells; Huh7 miR-122 Renilla luciferase sensor, 48 h; neutral wells = 0, positive control = 100; activation (reporter increase), % at 12.5 µM; actives 0.3% (n = 340,000); AID 602342;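 active = mean replicate activation score at least 90 and every replicate individually at or above 90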;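 note: higher luciferase means less miR-122 activity so hits act as miR-122 inhibitors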
S100A4 inh HTS: blocks human S100A4 binding to myosin IIA peptide | P26447 | S100A4/TAMRA-MyoIIA peptide fluorescence polarization | AID 652163 | actives 0.14% (n = 360,000) | inhibition, % at 10.7 µM;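 active = mean inhibition of at least 70% across replicates, with every replicate also reaching that level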
Target sequence (P26447 whole entry, looked up): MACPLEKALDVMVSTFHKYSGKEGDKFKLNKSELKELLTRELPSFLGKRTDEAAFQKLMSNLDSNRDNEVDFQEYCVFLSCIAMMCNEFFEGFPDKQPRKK
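Material: S100A4 monomer (human). Medium: Calcium-containing HEPES buffer, pH 7.2. Probe or stimulus: labelled myosin peptide probe, 5 nM. Compound dosing: one concentration per compound. Timing: polarization read 5 min after assay mix addition, stable 5–60 min. Benchmarks: DMSO as neutral control, TFP as positive control.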
FN deposit inh: fibronectin deposition inhibition; AID 743247; inhibition, % at 12.6 µM; actives 0.086% (n = 350,000); AH1F fibroblasts, Alexa488-fibronectin deposition fluorescence, overnight;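 active = mean inhibition across replicates of 30% or more, regardless of how many single replicates reach that level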;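 note: positive control wells lacked labelled fibronectin entirely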
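test system = AH1F fibroblasts assembling fluorescent fibronectin matrix | quantity = 10000 AH1F cells per well | buffer or medium = DMEM plus 2% serum, read in PBS | doses = single dose, pinned | incubation = 1 h cell attachment, overnight exposure to compound and label | detection = fluorescence at 485 nm excitation, 525 nm emission | read-out basis = inhibition from reduced deposited-fibronectin fluorescence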
Env fusion inh: blocks HIV Env-driven cell-cell fusion; HeLa-JRFL Env/CEM21 cell fusion, luciferase; inhibition, % at 12.3 µM; actives 1.1% (n = 360,000); AID 651610;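 active = mean replicate inhibition score of at least 50 and every replicate individually at or above 50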;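 note: 0% = plate neutral controls and 100% = maraviroc near 300 nM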
Vif inh: blocks HIV Vif function; HEK293T cells, Vif self-association by quenched fluorescence, imaging, 24 h; inhibition, % at 7.49 µM; actives 0.35% (n = 340,000); AID 602346; in the data active = inhibition above about 50%, passing the limit was not always enough
rRNA inh HTS: inhibits bacterial ribosomal RNA function over humanized ribosomes | E. coli WT GFP vs humanized-ribosome RFP mutants, fluorescence, 24 h; active compounds read low; DMSO median 0, no signal -100 | GFP signal change (wild-type ribosome), % (concentration not given with the values) | actives 1.6% (n = 350,000);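 active = significant combined selectivity score with lowered wild-type GFP, culture density cut under 30%, mutant RFP and density less affected; inactive = any of these conditions unmet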
Numbers without * were called inactive; ? = inconclusive; · = no result shown; [ ] = dose if it differs, or a comment.

SMILES	miR122 inh	S100A4 inh HTS	FN deposit inh	Env fusion inh	Vif inh	rRNA inh HTS
N#Cc1c(-c2ccccc2)cc(C2CC2)nc1SCC(=O)O	2	-1	-11	14	2	-16
COc1ccc(-c2ncncc2-c2ccc(Cl)cc2)c(O)c1	-1	1	5	56*	-8	-8
O=Cc1ccc(-n2cncn2)cc1	·	-4	·	-4	6	0
CCN(CC(=O)NCc1ccc(F)cc1)CC(=O)Nc1ccccc1-c1ccccc1	-2	2	-4	27	-9	-33*
O=C(N/N=C/c1c[nH]c2ccccc12)c1cc(-c2ccccc2)n[nH]1	22	10	2	41	-2	-34*
Cc1cc(O)c(C(=O)/C=C/c2cccc([N+](=O)[O-])c2)c(=O)o1	-5	-12	-1	3	-2	2
CCOc1ccc2nc(NC(=O)CSc3nc4cccnc4n3C)sc2c1	-8	-1	·	·	20	3
c1cc2cc(CNc3nc(NCC4CC4)nc4ccsc34)ccc2o1	-12	-2	6	80*	-26	-59
CCOc1ccccc1/C=C/C(=O)c1ccc(Cl)cc1	·	2	-5	12	0	-27*
CCn1c(C)csc1=NC(=O)c1ccccc1	0	·	-7	-15	-2	·
COc1cc2c(c(OC)c1OC)C(=O)C(=Cc1ccccc1)O2	-10	-32	·	1	2	-29*
COc1ccccc1C(=O)Nc1ccc2c(c1)C(=O)N(C)[C@H]1CC[C@@H](CC(=O)NCCc3ccncc3)O[C@@H]1CO2	·	8	-3	13[16.7 µM]	·	-1
CC(C)[C@H](C)NC(=O)N(C)C[C@H]1OCc2ccccc2-c2ccccc2C(=O)N([C@@H](C)CO)C[C@@H]1C	·	17	-5	56*[16.7 µM]	·	1
Cc1cccc(NS(=O)(=O)c2cc3c4c(c2)C(C)C(=O)N4CCC3)c1 (stereo unspecified)	110*	-2	4	3	1	-1
c1ccc(CSc2n[nH]c(-c3ccco3)n2)cc1	-7	·	-4	-40	0	·
Cc1ccc2c(c1)[C@H]1[C@H](CO2)[C@H](c2ccccc2)[C@]2(C)C(=O)N(Cc3ccc(F)cc3)CC(=O)N12	3	-4	1	62*	2	66
CC(=O)Nc1ccc(/C=C/C(=O)c2ccc3c(c2)OCCO3)cc1	-3	-2	5	11	56*	0
O=C(Nc1cccc(C(F)(F)F)c1)c1ccc(Cn2cc(Br)cn2)o1	6	·	·	79*	-15	·
CCCCCN1C=CC(=C2C(=O)c3ccccc3C2=O)C=C1	6	17	-6	72*	5	12
CC(CNC(=S)Nc1cc(F)cc(F)c1)CSc1ccc(Cl)cc1 (stereo unspecified)	38	0	-13	78*	-2	-58
C[C@H](CO)N1C[C@H](C)[C@@H](CN(C)S(=O)(=O)c2ccccc2)Oc2ccc(NC(=O)Nc3ccc4c(c3)OCO4)cc2CC1=O	-7[16.7 µM]	1	6	-4[16.7 µM]	·	4
O=C(NCc1ccc(F)cc1)c1noc2c1CCCC2	·	5	·	·	0	5
Cc1ccc(NC(=S)/C(=C(\[O-])c2ccc(F)cc2)[n+]2ccccc2)cc1	·	0	-11	2	-6	-25*
C[C@H]1CN([C@@H](C)CO)C(=O)c2ccccc2-c2ccccc2CO[C@H]1CN(C)S(=O)(=O)c1ccccc1F	·	1	-5	50[16.7 µM]	·	-3
C[C@@H]1CN([C@H](C)CO)C(=O)Cc2cc(NC(=O)CCN3CCOCC3)ccc2O[C@H]1CN(C)Cc1ccc2c(c1)OCO2	31[16.7 µM]	123*	·	2[16.7 µM]	·	5
SMILES	miR122 inh	S100A4 inh HTS	FN deposit inh	Env fusion inh	Vif inh	rRNA inh HTS
CCNc1c([N+](=O)[O-])c(=O)n(CC)c2ccccc12	-8	-2	-4	12	8	-33*
Cc1ccc(S(=O)(=O)N(C)C)cc1NC(=O)COc1ccccc1C(=O)Nc1ccccc1	·	-2	2	74*	·	-19
COc1cc(/C=C2\COC/C(=C\c3cc(OC)c(OC)c(OC)c3)C2=O)cc(OC)c1OC	·	4	-8	110*	-3	-9
COc1ccc(S(=O)(=O)Nc2ccc3c(c2)C(=O)N([C@@H](C)CO)C[C@@H](C)[C@H](CN(C)CC2CC2)O3)cc1	7[16.7 µM]	-84	-7	·	·	-2
C[C@H](CO)N1C[C@H](C)[C@H](CN(C)Cc2ccc(C(=O)Nc3ccccc3N)cc2)Oc2ccc(NS(=O)(=O)c3ccc(F)cc3)cc2CC1=O	162*[16.7 µM]	-13	·	-102[16.7 µM]	·	2
C[C@@H]1CCCCO[C@H](CN(C)CC2CC2)[C@H](C)CN([C@@H](C)CO)C(=O)c2cc(NC(=O)c3ccncc3)ccc2O1	-4[16.7 µM]	-5	·	-5[16.7 µM]	·	5
Cn1cnc(S(=O)(=O)N2CCN(c3ccccc3)CC2)c1	4	-3	33*	-3	-1	6
CC1=[N+](C)c2ccc3ccccc3c2C1(C)C	·	145*	0	26	0	-16
Cc1ccccc1[C@H](NC1c2ccccc2C=Cc2ccccc21)P(=O)(c1ccccc1)c1ccccc1	·	-4	10	86*	·	14
CO[C@H]1CN(C)C(=O)c2cc(NS(=O)(=O)CC(F)(F)F)ccc2OC[C@H](C)N(Cc2ccccn2)C[C@H]1C	·	1	-11	·	·	-2
Cc1cc(C)nc(NS(=O)(=O)c2ccc(N)cc2)n1	-3	-8	6	4	2	·
CCOP(=O)(OCC)C(Nc1cccc(C(F)(F)F)c1)c1ccc(C)cc1 (stereo unspecified)	-4	-3	0	·	?	-15
CC(C)(C)C1CCc2onc(C(=O)NCc3ccc(F)cc3)c2C1 (stereo unspecified)	1	·	-4	76*	-3	·
O=c1c(Cl)c(Cl)cnn1Cc1nnc(-c2ccccc2Br)o1	·	4	39*	-347	16	-49
COc1ccccc1-c1cnc2c(c1)C(=O)N([C@@H](C)CO)C[C@@H](C)[C@@H](CN(C)Cc1ccc(F)cc1)O2	5[16.7 µM]	-1	4	25[16.7 µM]	·	0
Cc1cc2c3c([nH]c2cc1S(=O)(=O)N1CCC2(CC1)OCCO2)CC(C)(C)CC3=O	9	-2	2	0	-1	-8
O=C(Cc1ccc(Cl)cc1Cl)Nc1ccncc1Cl	·	-4	-7	·	-46	-8
